ChEMBL document CHEMBL1649401, “Synthesis and biophysical evaluation of arylhydrazono-1H-2-indolinones as β-amyloid aggregation inhibitors” (Eur J Med Chem, 2011)
Activity calls are given as the source filed them. No cut-off for these calls is given here.

Key:
[1] = Inhibition of amyloid beta (1 to 40) aggregation after 2 hrs by thioflavin T based fluorometric assay
[2] = Inhibition of amyloid beta (1 to 40) aggregation at 100 uM after 2 hrs by thioflavin T based fluorometric assay
In short: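 Aβ1-40 (HFIP-treated, lyophilized) at 30 μM in PBS (0.01 M, NaCl 0.1 M, pH 7.4) containing 2% HFIP and 10% DMSO. Incubated with inhibitor in triplicate, 2 h at 25 °C. Sample mixed with 25 μM ThT in 0.025 M phosphate pH 6.0, read at ex 440/em 485 nm. % inhibition = 100 − [(Fi − Fb)/F0]×100. Screen at 100 μM.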

[3] = Inhibition of amyloid beta (1 to 40) aggregation assessed as effect on extension of beta-sheet content at 5 uM up to 8 days by CD spectroscopy assay
In short: (§1)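 Samples as for TEM: 50 μM Aβ1-40, 0.217 M phosphate pH 8.0, 10% ethanol, 37 °C incubation, aliquots removed over time. Spectra 195–250 nm, 0.1 cm cell, room temperature, 0.1 nm steps, 4 nm bandwidth. Buffer/ethanol (± compound) blank subtracted. Absolute 215 nm ellipticity plotted vs incubation time.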

[4] = Inhibition of amyloid beta (1 to 40) aggregation assessed as effect on extension of beta-sheet content at 5 uM after 2 days by CD spectroscopy assay; in short: as §1
[5] = Inhibition of amyloid beta (1 to 40) aggregation assessed as loss of stable random coil arrangement of peptide up to 100 uM after up to 8 days by CD spectroscopy assay; in short: as §1
[6] = Inhibition of amyloid beta (1 to 40) aggregation assessed as reduction of exponential phase of thioflavin T fluorescence curve at 25 uM after 3 to 4 days
In short: (§2)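 Aβ1-40 (50 μM) incubated alone or with compound in 0.217 M phosphate pH 8.0, 10% ethanol, 37 °C. Aliquots taken at time points over several days and analyzed by ThT fluorescence. Values expressed as percentage of the plateau fluorescence of free aggregation.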

[7] = Solubility of the compound in aqueous buffer; assay type: physicochemical
[8] = Inhibition of amyloid beta (1 to 40) aggregation assessed as reduction of exponential phase of thioflavin T fluorescence curve at 100 uM after 3 to 4 days; in short: as §2
[9] = Inhibition of amyloid beta (1 to 40) aggregation assessed as reduction of autocorrelation function particles size at 5 uM after 3 days by dynamic light-scattering analysis
In short: (§3)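 Dynamic light scattering at a 173° backscatter angle with a 633 nm laser, cell held at 37 °C. z-averaged hydrodynamic diameter obtained by second-order cumulant analysis and the Stokes–Einstein equation.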

[10] = Inhibition of amyloid beta (1 to 40) aggregation assessed as loss of beta-sheet structure up to 100 uM after up to 8 days by CD spectroscopy assay; in short: as §1
[11] = Inhibition of amyloid beta (1 to 40) aggregation assessed as delay in formation of fibrils at 5 uM after 12 hrs by dynamic light-scattering analysis; in short: as §3
[12] = Inhibition of amyloid beta (1 to 40) aggregation assessed as reduction of exponential phase of thioflavin T fluorescence curve at 5 uM after 3 to 4 days; in short: as §2
[13] = Inhibition of amyloid beta (1 to 40) aggregation assessed as inhibition of extended fibrils formation at 5 uM after 7 days by transmission electron microscopic analysis
[14] = Inhibition of amyloid beta (1 to 40) aggregation assessed as formation of long and curly fibrils at 5 uM after 7 days by transmission electron microscopic analysis

Row | IC50 [1] [µM] | inhibition [2] [%] | SMILES | also measured
1 | 4.4 |  | COc1cc2c(cc1OC)/C(=N/Nc1ccc(C(C)C)cc1)C(=O)N2 | 
2 | 0.4 |  | COc1ccc2c(c1)/C(=N/Nc1ccc(C(C)C)cc1)C(=O)N2 | 
3 |  | 56 | COc1ccc2c(c1)/C(=N/Nc1cccc(C(C)(C)C)c1)C(=O)N2 | 
4 |  | 52 | COc1ccc2[nH]c(O)c(/N=N/c3ccccc3)c2c1 | 
5 |  | 68 | COc1cc2c(cc1OC)/C(=N/Nc1ccccc1)C(=O)N2 | 
6 |  | 63 | O=C1Nc2ccc(Br)cc2/C1=N/Nc1ccc(Cl)cc1 | 
7 | 18 |  | O=C1Nc2ccc(O)cc2/C1=N/Nc1cccc(Cl)c1 | 
8 |  | 20 | COc1ccc2c(c1)/C(=N/Nc1ccc(OCc3ccccc3)cc1)C(=O)N2 | 
9 | 3.7 |  | COc1ccc(N/N=C2\C(=O)Nc3ccc(OC)cc32)cc1 | 
10 |  | 71 | COc1cc2c(cc1OC)/C(=N/Nc1ccc(Cl)cc1)C(=O)N2 | 
11 |  | 29 | O=C1Nc2ccccc2/C1=N/Nc1cccc([N+](=O)[O-])c1 | 
12 | 1.6 |  | CC(C)c1ccc(N/N=C2\C(=O)Nc3cc(O)c(O)cc32)cc1 | 
13 | 24 |  | O=C1Nc2cc(O)c(O)cc2/C1=N/Nc1ccc(O)cc1 | 
14 |  | 68 | COc1cc2c(cc1OC)/C(=N/Nc1ccccc1Cl)C(=O)N2 | 
15 |  | 61 | Oc1[nH]c2ccccc2c1/N=N/c1ccccc1 | 
16 |  | 12 | O=C1Nc2ccc([N+](=O)[O-])cc2/C1=N/Nc1ccc(Cl)cc1 | 
17 |  | 29 | COc1ccc2c(c1)/C(=N/Nc1ccc(C)cc1)C(=O)N2 | 
18 | 4.3 |  | O=C1Nc2cc(O)c(O)cc2/C1=N/Nc1ccccc1 | 
19 | 22 |  | COc1ccc(N/N=C2\C(=O)Nc3cc(OC)c(OC)cc32)cc1 | 
20 | 22 |  | O=C1Nc2cc(O)ccc2/C1=N/Nc1ccccc1 | 
21 |  | 0 | O=C1Nc2ccc([N+](=O)[O-])cc2/C1=N/Nc1ccccc1 | 
22 |  | 62 | O=C1Nc2ccc(O)cc2/C1=N/Nc1ccccc1 | 

Row | IC50 [1] [µM] | inhibition [2] [%] | SMILES | also measured
23 | 11 |  | O=C1Nc2cc(O)c(O)cc2/C1=N/Nc1ccccc1Cl | 
24 |  | 24 | O=C1Nc2ccccc2/C1=N/Nc1ccc(Cl)cc1 | 
25 |  | 72 | COc1ccc2c(c1)/C(=N/Nc1cccc(Cl)c1)C(=O)N2 | 
26 | 7.1 |  | COc1ccc2c(c1)NC(=O)/C2=N\Nc1ccc(C(C)C)cc1 | 
27 | 13 |  | COc1ccc(N/N=C2\C(=O)Nc3ccccc32)cc1 | 
28 |  | 43 | COc1ccc2c(c1)/C(=N/Nc1ccc(Cl)cc1)C(=O)N2 | 
29 | 15 |  | COc1ccc2c(c1)/C(=N/Nc1ccc(C(C)(C)C)cc1)C(=O)N2 | 
30 | 21 |  | CC(C)c1ccc(N/N=C2\C(=O)Nc3ccc(O)cc32)cc1 | 
31 |  | 57 | O=C1Nc2ccccc2/C1=N/Nc1ccc(OC(F)(F)F)cc1 | 
32 |  | 52 | O=C1Nc2ccccc2/C1=N/Nc1cccc(F)c1 | 
33 |  | 39 | O=C1Nc2ccccc2/C1=N/Nc1cccc(Cl)c1 | 
34 |  | 64 | CC(C)c1ccc(N/N=C2\C(=O)Nc3ccccc32)cc1 | 
35 |  | 61 | O=C1Nc2ccc(O)cc2/C1=N/Nc1ccc(O)cc1 | 
36 | 5.8 |  | COc1ccc2c(c1)NC(=O)/C2=N\Nc1ccccc1 | 
37 | 1.1 |  | O=C1Nc2cc(O)c(O)cc2/C1=N/Nc1cccc(Cl)c1 | inhibition [3]: Active; inhibition [4]: inactive; inhibition [5]: Active; inhibition [6]: Active; solubility [7]: soluble; inhibition [8]: Active; inhibition [9]: inactive; inhibition [10]: Active; inhibition [11]: Active; inhibition [12]: Active; inhibition [13]: Active; inhibition [14]: Active
38 |  | 44 | COc1ccc2c(c1)/C(=N/Nc1cccc(OCc3ccccc3)c1)C(=O)N2 | 
39 | 9.3 |  | O=C1Nc2ccccc2/C1=N/Nc1ccc(O)cc1 | 
40 | 17 |  | O=C1Nc2cc(O)c(O)cc2/C1=N/Nc1ccc(Cl)cc1 | 
41 |  | 44 | O=C1Nc2ccccc2/C1=N/Nc1ccccc1Cl | 
42 | 6 |  | CC(C)c1ccc(N/N=C2\C(=O)Nc3cc(O)ccc32)cc1 | 
43 |  | 28 | O=C1Nc2cc(Cl)c(F)cc2/C1=N/Nc1ccc(Cl)cc1 | 
44 | 17 |  | COc1cc2c(cc1OC)/C(=N/Nc1cccc(Cl)c1)C(=O)N2 | 
